Test results from publication PMC10828771 (Haematologica, 2023).
Residues, ends and D or L forms follow the SMILES beside them. *: point of attachment. Cbz = O=C(OCc1ccccc1)*; CH2F = FC*

Test system: OPM-2 cells
Experiment: Apoptosis and necroptosis inhibition assays
Assay type: cell-based, human
Procedure, shortened: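 OPM-2 cells at 250,000 cells/mL pre-incubated 1 h at 37°C in medium containing pan-caspase inhibitor Z-VAD-FMK, necroptosis inhibitor necrostatin-1s, or DMSO. Washed (PBS for Z-VAD-FMK arm), then cultured 72 h with test compound or DMSO. Viability by Zombie-aqua staining and flow cytometry. Z-VAD-FMK arm: mean ± SD of 3 independent experiments.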

CN1C(=O)NC(Cc2c[nH]c3c(Cl)cccc23)C1=O (centres unmarked) [Necrostatin-1s]
effect of pretreatment on OSU-13-mediated cell death (100 μM necrostatin-1s 1 h, then 1 μM OSU-13 72 h): no measurable effect

COC(=O)C[C@H](NC(=O)[C@H](C)NC(=O)[C@@H](NC(=O)OCc1ccccc1)C(C)C)C(=O)CF [Z-VAD-FMK] (Cbz-Val-Ala-Asp(OMe)-CH2F)
decrease of OSU-13-mediated cell death by pretreatment (100 mM Z-VAD-FMK 1 h, then 1 mM OSU-13 72 h): 20±6.7%
